Source: publication PMC9055346 (RSC Advances, 2020)
Where “and” joins values, the source holds several entries; their conditions need not be identical. Equal values may be shown once.

Assays:
[1] = target: AChE from electric eel (EeAChE) (Electrophorus electricus, UniProt O42275); assay: In vitro AChE inhibition, modified Ellman's method; type: biochemical; settings: for IC50: EeAChE IC50 ± SEM, mean of three independent experiments; for inhibition at 156 µM / inhibition at 312 µM / inhibition at 625 µM / inhibition at 1250 µM / inhibition at 2500 µM / inhibition at 5000 µM / inhibition at 10000 µM: read-out: % of AChE inhibition; for AChE inhibitory activity (in words): up to 10 mM
Sequence of AChE from electric eel (EeAChE) (O42275 24-633): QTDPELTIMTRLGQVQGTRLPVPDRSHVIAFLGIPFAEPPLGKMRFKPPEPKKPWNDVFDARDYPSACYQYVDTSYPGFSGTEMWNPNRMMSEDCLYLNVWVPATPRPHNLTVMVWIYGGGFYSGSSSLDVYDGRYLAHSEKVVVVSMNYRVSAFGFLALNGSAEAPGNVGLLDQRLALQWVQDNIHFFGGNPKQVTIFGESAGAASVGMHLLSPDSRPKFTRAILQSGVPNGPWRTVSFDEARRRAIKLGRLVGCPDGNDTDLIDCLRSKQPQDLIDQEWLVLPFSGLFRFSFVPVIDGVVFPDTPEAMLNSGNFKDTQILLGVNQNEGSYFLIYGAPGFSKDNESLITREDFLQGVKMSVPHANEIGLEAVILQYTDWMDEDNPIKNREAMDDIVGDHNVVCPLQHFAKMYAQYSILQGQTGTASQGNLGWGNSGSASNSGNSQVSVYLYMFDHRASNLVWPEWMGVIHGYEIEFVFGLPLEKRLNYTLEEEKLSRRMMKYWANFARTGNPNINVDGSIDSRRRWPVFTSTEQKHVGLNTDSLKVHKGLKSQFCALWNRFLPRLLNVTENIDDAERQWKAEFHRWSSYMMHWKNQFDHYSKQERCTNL

[2] = Antioxidant assay, ORAC-FL method; settings: compound and Trolox at 8 μM, 37 °C, three independent experiments
Outline: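 ORAC-FL in 75 mM phosphate buffer, 200 μL total: test compound, Trolox (both 8 μM) or buffer blank with 150 nM fluorescein solution, kept dark at 37 °C for 30 min. Then 12 mM AAPH solution is added and fluorescence (ex 485/em 535 nm) read every 1 min for 15 min. Net AUC vs blank is expressed as Trolox equivalents (Trolox = 1). Triplicates; three independent experiments, mean ± SEM.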

[3] = Metal chelation study by UV spectrophotometer; type: physicochemical; settings: for chelation of Al^3+ (in words): UV spectra 200 to 600 nm
Outline: (§1)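 UV spectra from 200 to 600 nm at 37 °C. Test compound and metal salt (FeCl3, CuCl2, ZnSO4·H2O or AlCl3·6H2O) are combined at 100 μM each and incubated at 37 °C for 30 min. Compound-alone spectra use water in place of metal. Read-outs are % change in absorbance, (+) for decrease and (−) for increase, plus band shift.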

[4] = Metal chelation study by UV spectrophotometer; type: physicochemical; settings: for chelation of Fe^3+ (in words): UV spectra 200 to 600 nm
Outline: as §1

[5] = Metal chelation study, selectivity towards essential metals; type: physicochemical; settings: UV spectra
Outline: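 KCl, NaCl, CaSO4 or […] solutions are mixed with test compound at 100 μM each ligand and metal, incubated at 37 °C for 30 min, and scanned by UV from 200 to 600 nm, with compound-alone spectra taken in water. For the affinity check, Fe3+, Zn2+, Cu2+, Ca2+, Mg2+, Na+ and K+ are mixed at equal concentrations with test compound at 100 μM.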

[6] = Affinity study of 5i towards Fe^3+ in metal pool; type: physicochemical; settings: Zn^2+, Cu^2+, Ca^2+, Mg^2+, Na^+ and K^+ and 5i, 100 μM each
[7] = Stoichiometric study of Fe^3+–5i complex; type: physicochemical; settings: Fe^3+ 0–100 μM, 5i 100 μM; at 239 nm and 327 nm as printed
Outline: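 UV titration at 37 °C: 100 μM test compound in a cuvette receives 20 μL aliquots of 1 mM FeCl3, raising Fe3+ in 10 μM steps to a final 10–100 μM. Spectra are recorded after each addition. A Job's plot is built from band absorbances, and the mole fraction is obtained by extrapolation.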

SMILES	IC50 [1] [mM]	inhibition at 156 µM [1] [%]	inhibition at 312 µM [1] [%]	inhibition at 625 µM [1] [%]	inhibition at 1250 µM [1] [%]	inhibition at 2500 µM [1] [%]	inhibition at 5000 µM [1] [%]	inhibition at 10000 µM [1] [%]	ORAC index ± SEM [2]	further results
Cc1ncc(COCc2cn(Cc3cccc(Br)c3)nn2)c(CO)c1O [Compound 5n, 5-(((1-(3-Bromobenzyl)-1H-1,2,3-triazol-4-yl)methoxy)methyl)-4-(hydroxymethyl)-2-methylpyridin-3-ol]	1.08	14.7	25.8	42	57.4	70.2	75.9	86.3	2.2079 Trolox equivalents	
Cc1ncc(COCc2cn(Cc3ccccc3)nn2)c(CO)c1O [Compound 5a, 5-(((1-Benzyl-1H-1,2,3-triazol-4-yl)methoxy)methyl)-4-(hydroxymethyl)-2-methylpyridin-3-ol]	> 10								1.0564 Trolox equivalents	AChE inhibitory activity (in words) [1]: inactive
Cc1ncc(COCc2cn(Cc3ccccc3C(F)(F)F)nn2)c(CO)c1O [Compound 5q, 4-(Hydroxymethyl)-2-methyl-5-(((1-(2-(trifluoromethyl)benzyl)-1H-1,2,3-triazol-4-yl)methoxy)methyl)pyridin-3-ol]	1.13	22.5	26.9	39.1	53.8	64.1	73.4	81.9	0.7168 Trolox equivalents	chelation of Al^3+ (in words) [3]: chelated; chelation of Fe^3+ (in words) [4]: chelated
Cc1ncc(CO)c(CO)c1O [Pyridoxine, reference compound]									0.5249 Trolox equivalents	AChE inhibitory activity (in words) [1]: not an AChE inhibitor; AChE inhibitory activity (in words) ([1]; listed as pyridoxine): inactive
Cc1ccc(Cn2cc(COCc3cnc(C)c(O)c3CO)nn2)cc1 [Compound 5b, 4-(Hydroxymethyl)-2-methyl-5-(((1-(4-methylbenzyl)-1H-1,2,3-triazol-4-yl)methoxy)methyl)pyridin-3-ol]	3.38								1.8428 Trolox equivalents	
COc1cccc(Cn2cc(COCc3cnc(C)c(O)c3CO)nn2)c1 [Compound 5e, 4-(Hydroxymethyl)-5-(((1-(3-methoxybenzyl)-1H-1,2,3-triazol-4-yl)methoxy)methyl)-2-methylpyridin-3-ol]	4.57								1.8862 Trolox equivalents	
Cc1ncc(COCc2cn(Cc3cccc(Cl)c3)nn2)c(CO)c1O [Compound 5k, 5-(((1-(3-Chlorobenzyl)-1H-1,2,3-triazol-4-yl)methoxy)methyl)-4-(hydroxymethyl)-2-methylpyridin-3-ol]	2.71								0.8358 Trolox equivalents	
Cc1ncc(COCc2cn(Cc3ccc(C(F)(F)F)cc3)nn2)c(CO)c1O [Compound 5o, 4-(Hydroxymethyl)-2-methyl-5-(((1-(4-(trifluoromethyl)benzyl)-1H-1,2,3-triazol-4-yl)methoxy)methyl)pyridin-3-ol]	6.52								2.0758 Trolox equivalents	
Cc1ncc(COCc2cn(Cc3ccc(Cl)cc3)nn2)c(CO)c1O [Compound 5j, 5-(((1-(4-Chlorobenzyl)-1H-1,2,3-triazol-4-yl)methoxy)methyl)-4-(hydroxymethyl)-2-methylpyridin-3-ol]	2.72								1.9697 Trolox equivalents	
Cc1ncc(COCc2cn(Cc3cc(F)cc(F)c3)nn2)c(CO)c1O [Compound 5i, 5-(((1-(3,5-Difluorobenzyl)-1H-1,2,3-triazol-4-yl)methoxy)methyl)-4-(hydroxymethyl)-2-methylpyridin-3-ol]	1.56	15	26.6	35.4	43	61.4	66.8	77.9	1.21 ± 0.28 Trolox equivalents and 1.2138 Trolox equivalents	chelation of Al^3+ (in words) [3]: chelated; increase in absorbance with Al^3+ ([3]; at 292 nm): 104%; bathochromic shift with Al^3+ ([3]; band at 292 nm): 4 nm; chelation of Fe^3+ (in words) [4]: chelated; bathochromic shift with Fe^3+ ([4]; band at 292 nm): about 3 nm; chelation of Ca^2+, Mg^2+, Na^+ and K^+ (in words) [5]: did not chelate these metal ions at all; affinity towards Fe^3+ in the metal pool (in words) [6]: showed affinity towards Fe^3+ in the metal pool; mole fraction from Job's plot [7]: 0.5
Cc1cccc(Cn2cc(COCc3cnc(C)c(O)c3CO)nn2)c1 [Compound 5c, 4-(Hydroxymethyl)-2-methyl-5-(((1-(3-methylbenzyl)-1H-1,2,3-triazol-4-yl)methoxy)methyl)pyridin-3-ol]	1.38	22.5	26.9	39.1	53.8	64.1	73.4	81.9	2.0164 Trolox equivalents	chelation of Al^3+ (in words) [3]: chelated; chelation of Fe^3+ (in words) [4]: chelated
Cc1ncc(COCc2cn(Cc3cccc(C(F)(F)F)c3)nn2)c(CO)c1O [Compound 5p, 4-(Hydroxymethyl)-2-methyl-5-(((1-(3-(trifluoromethyl)benzyl)-1H-1,2,3-triazol-4-yl)methoxy)methyl)pyridin-3-ol]	3.65								0.8718 Trolox equivalents	
Cc1ncc(COCc2cn(Cc3cccc(F)c3)nn2)c(CO)c1O [Compound 5h, 5-(((1-(3-Fluorobenzyl)-1H-1,2,3-triazol-4-yl)methoxy)methyl)-4-(hydroxymethyl)-2-methylpyridin-3-ol]	1.54	19	25.5	35.1	56.4	60.5	66.6	69	2.1015 Trolox equivalents	
Cc1ncc(COCc2cn(Cc3ccc(Br)cc3)nn2)c(CO)c1O [Compound 5m, 5-(((1-(4-Bromobenzyl)-1H-1,2,3-triazol-4-yl)methoxy)methyl)-4-(hydroxymethyl)-2-methylpyridin-3-ol]	3.14								1.215 Trolox equivalents	
Cc1ncc(COCc2cn(Cc3ccc(F)cc3)nn2)c(CO)c1O [Compound 5g, 5-(((1-(4-Fluorobenzyl)-1H-1,2,3-triazol-4-yl)methoxy)methyl)-4-(hydroxymethyl)-2-methylpyridin-3-ol]	6.47								1.4489 Trolox equivalents	
COc1cc(Cn2cc(COCc3cnc(C)c(O)c3CO)nn2)cc(OC)c1 [Compound 5f, 5-(((1-(3,5-Dimethoxybenzyl)-1H-1,2,3-triazol-4-yl)methoxy)methyl)-4-(hydroxymethyl)-2-methylpyridin-3-ol]	2.65								2.3425 Trolox equivalents	
Cc1c(C)c2c(c(C)c1O)CCC(C)(C(=O)O)O2 (stereo not drawn) [Trolox, reference compound]									1 Trolox equivalents	
Cc1ccccc1Cn1cc(COCc2cnc(C)c(O)c2CO)nn1 [Compound 5d, 4-(Hydroxymethyl)-2-methyl-5-(((1-(2-methylbenzyl)-1H-1,2,3-triazol-4-yl)methoxy)methyl)pyridin-3-ol]	0.907	33.5	36.4	51.1	58.6	69.6	81.3	86	1.9723 Trolox equivalents	
Cc1ncc(COCc2cn(Cc3ccc(Cl)c(Cl)c3)nn2)c(CO)c1O [Compound 5l, 5-(((1-(3,4-Dichlorobenzyl)-1H-1,2,3-triazol-4-yl)methoxy)methyl)-4-(hydroxymethyl)-2-methylpyridin-3-ol]	3.38								1.9421 Trolox equivalents	
